Data published in ChEMBL document CHEMBL4049426, “Identification of the Clinical Candidate (R)-(1-(4-Fluorophenyl)-6-((1-methyl-1H-pyrazol-4-yl)sulfonyl)-4,4a,5,6,7,8-hexahydro-1H-pyrazolo[3,4-g]isoquinolin-4a-yl)(4-(trifluoromethyl)pyridin-2-yl)methanone (CORT125134): A Selective Glucocorticoid Receptor (GR) Antagonist” (J Med Chem, 2017).

How the values were obtained:
Glucocorticoid receptor [1] = target: T1, Glucocorticoid receptor (Homo sapiens, UniProt P04150); test: Antagonist activity at glucocorticoid receptor in human HepG2 cells assessed as inhibition of dexamethasone-induced tyrosine amino transferase activity preincubated for 30 mins followed by dexamethasone addition measured after 20 hrs; format: cell-based
T1 sequence (P04150 whole entry): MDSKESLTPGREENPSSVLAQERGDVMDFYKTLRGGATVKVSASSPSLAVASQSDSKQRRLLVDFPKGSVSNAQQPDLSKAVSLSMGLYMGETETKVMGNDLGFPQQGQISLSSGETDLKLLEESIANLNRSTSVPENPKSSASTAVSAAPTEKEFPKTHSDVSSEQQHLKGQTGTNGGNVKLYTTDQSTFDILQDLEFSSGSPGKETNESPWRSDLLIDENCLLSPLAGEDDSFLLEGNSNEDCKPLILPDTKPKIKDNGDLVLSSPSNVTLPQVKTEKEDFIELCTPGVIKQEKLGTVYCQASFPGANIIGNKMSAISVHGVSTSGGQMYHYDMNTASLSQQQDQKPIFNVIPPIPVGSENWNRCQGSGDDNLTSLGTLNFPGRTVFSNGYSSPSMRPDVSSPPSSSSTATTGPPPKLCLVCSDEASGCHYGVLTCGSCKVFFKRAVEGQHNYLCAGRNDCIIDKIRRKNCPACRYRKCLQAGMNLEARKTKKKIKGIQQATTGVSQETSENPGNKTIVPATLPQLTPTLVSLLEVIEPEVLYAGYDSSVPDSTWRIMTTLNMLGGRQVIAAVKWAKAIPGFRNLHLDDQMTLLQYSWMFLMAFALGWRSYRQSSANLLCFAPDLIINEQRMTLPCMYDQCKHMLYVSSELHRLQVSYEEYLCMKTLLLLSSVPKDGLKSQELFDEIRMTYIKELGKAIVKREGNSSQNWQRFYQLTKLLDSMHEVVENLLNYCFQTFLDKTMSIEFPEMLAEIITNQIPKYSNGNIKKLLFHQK

Glucocorticoid receptor [2] = target: T1, Glucocorticoid receptor; test: Displacement of fluormone GS Red from human glucocorticoid receptor after 4 hrs by fluorescence polarization assay
[3] = Cmax in Sprague-Dawley CD-1 rat plasma at 3 mg/kg, po administered as cassette dose via gavage measured up to 24 hrs by LC/MS analysis; format: ADME, organism-based; set-up: dose 3 mg/kg, route oral
How it was run: (§1)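 Three male Sprague Dawley CD-1 rats (220-250g) with jugular vein catheters; three test compounds plus a reference dosed together by oral gavage, 3mg/kg each, in DMSO:0.5% methylcellulose 10:90 (0.6mg/mL per compound), 5mL/kg. Plasma sampled pre-dose and at 0.25, 0.5, 1, 2, 4, 6, 8, 24 h; LC/MS.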

[4] = AUC in Sprague-Dawley CD-1 rat plasma at 3 mg/kg, po administered as cassette dose via gavage measured up to 24 hrs by LC/MS analysis; format: ADME, organism-based; set-up: time < 24 hr, dose 3 mg/kg, route oral; how it was run: as §1
[5] = Cmax in Sprague-Dawley CD-1 rat plasma at 5 mg/kg, po administered through gavage measured up to 24 hrs by LC/MS analysis; format: ADME, organism-based; set-up: dose 5 mg/kg, route oral
How it was run: (§2)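 Jugular-catheterized male Sprague Dawley CD-1 rats (220-250g). Oral arm: five rats, 5mg/kg gavage, 1mg/mL in DMSO:0.5% methylcellulose 10:90, 5mL/kg, sampled pre-dose and 0.25-24 h. i.v. arm: three rats, 1mg/kg, 0.5mg/mL in DMSO:PEG400:propylene glycol 10:45:45, sampled pre-dose and 0.08-24 h. Plasma by LC/MS.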

[6] = AUC in Sprague-Dawley CD-1 rat plasma at 5 mg/kg, po administered through gavage measured up to 24 hrs by LC/MS analysis; format: ADME, organism-based; set-up: dose 5 mg/kg, time < 24 hr, route oral; how it was run: as §2
[7] = Oral bioavailability in Sprague-Dawley CD-1 rat plasma at 5 mg/kg administered through gavage measured up to 24 hrs by LC/MS analysis; format: ADME, organism-based; how it was run: as §2
[8] = AUC in monkey plasma at 20 mg/kg, po measured up to 24 hrs by LC/MS analysis; format: ADME, organism-based, Macaca mulatta; set-up: dose 20 mg/kg, time < 24 hr, route oral; details: rhesus monkey
How it was run: (§3)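 Monkey i.v./p.o. study: oral 20mg/kg in 10% DMSO, 0.1% Tween 80, 0.5% hydroxypropylmethylcellulose in water; i.v. dose 1mg/kg.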

[9] = Oral bioavailability in monkey plasma at 20 mg/kg measured up to 24 hrs by LC/MS analysis; format: ADME, organism-based, Macaca mulatta; details: rhesus monkey; how it was run: as §3
[10] = Cmax in monkey plasma at 20 mg/kg, po measured up to 24 hrs by LC/MS analysis; format: ADME, organism-based, Macaca mulatta; set-up: dose 20 mg/kg, route oral; details: rhesus monkey; how it was run: as §3

**Q.** Which Ki (Glucocorticoid receptor [1]) does the source give for CCn1nccc1S(=O)(=O)N1CC[C@H]2Cc3c(cnn3-c3ccc(F)cc3)C[C@]2(C(=O)c2cc(C(F)(F)F)ccn2)C1 here?
**A.** 68 nM

**Q.** For Cc1ccnc(C(=O)[C@]23Cc4cnn(-c5ccc(F)cc5)c4C=C2CCN(S(=O)(=O)c2cc(F)cc(F)c2)C3)c1, which Ki (Glucocorticoid receptor [1]) is on record?
**A.** 4.3 nM

**Q.** And the Ki (Glucocorticoid receptor [2])?
**A.** 0.14 nM

**Q.** For O=C(c1cc(C(F)(F)F)ccn1)[C@]12Cc3cnn(-c4ccc(F)cc4)c3C=C1CCN(S(=O)(=O)c1cn[nH]c1)C2, which Ki (Glucocorticoid receptor [1]) is on record?
**A.** 7.6 nM

**Q.** With Cn1ncc(S(=O)(=O)N2CCC3=Cc4c(cnn4-c4ccc(F)cc4)C[C@]3(C(=O)c3cc(C(F)(F)F)ccn3)C2)n1 [NENOCORILANT] as the compound, how does the Cmax [3] read?
**A.** 0.255 µg/mL

**Q.** What about the Ki (Glucocorticoid receptor [1]) of the same compound?
**A.** 3.1 nM

**Q.** What about the AUC at 24 h [4] of the same compound?
**A.** 0.86 µg·h/mL

**Q.** What does the source list for Cn1ccc(S(=O)(=O)N2CCC3=Cc4c(cnn4-c4ccc(F)cc4)C[C@]3(C(=O)c3cc(C(F)(F)F)ccn3)C2)n1?
**A.** Cmax [5]: 0.51 µg/mL; Cmax [3]: 0.291 µg/mL; Ki (Glucocorticoid receptor [1]): 6.6 nM; AUC at 24 h [4]: 0.863 µg·h/mL; AUC at 24 h [6]: 0.986 µg·h/mL; bioavailability [7]: 68%

**Q.** What does the source list for Cc1cccc(S(=O)(=O)N2CCC3=Cc4c(cnn4-c4ccc(F)cc4)C[C@]3(C(=O)c3cccc(C)n3)C2)c1?
**A.** Ki (Glucocorticoid receptor [1]): 14 nM; Ki (Glucocorticoid receptor [2]): 0.2 nM

**Q.** Which results are given for Cc1ccnc(C(=O)[C@]23Cc4cnn(-c5ccc(F)cc5)c4C=C2CCN(S(=O)(=O)c2ccc(F)c(F)c2)C3)c1?
**A.** Cmax [3]: 0.113 µg/mL; Ki (Glucocorticoid receptor [1]): 5.7 nM; Ki (Glucocorticoid receptor [2]): 0.14 nM; AUC at 24 h [4]: 0.421 µg·h/mL

**Q.** For O=C(c1ccccn1)[C@]12Cc3cnn(-c4ccc(F)cc4)c3C[C@@H]1CCN(S(=O)(=O)c1cccc(C(F)(F)F)c1)C2, which Ki (Glucocorticoid receptor [1]) is on record?
**A.** 44 nM

**Q.** Which results are given for CCc1ccnc(C(=O)[C@]23Cc4cnn(-c5ccc(F)cc5)c4C=C2CCN(S(=O)(=O)c2cccc(C#N)c2)C3)c1?
**A.** Ki (Glucocorticoid receptor [1]): 1.7 nM; Ki (Glucocorticoid receptor [2]): 0.19 nM

**Q.** For Cn1nncc1S(=O)(=O)N1CC[C@H]2Cc3c(cnn3-c3ccc(F)cc3)C[C@]2(C(=O)c2cc(C(F)(F)F)ccn2)C1, which Ki (Glucocorticoid receptor [1]) is on record?
**A.** 120 nM

**Q.** With CCn1cc(S(=O)(=O)N2CCC3=Cc4c(cnn4-c4ccc(F)cc4)C[C@]3(C(=O)c3cc(C(F)(F)F)ccn3)C2)cn1 as the compound, how does the Cmax [3] read?
**A.** 0.126 µg/mL

**Q.** What about the Ki (Glucocorticoid receptor [1]) of the same compound?
**A.** 4.6 nM

**Q.** And the AUC at 24 h [4]?
**A.** 0.701 µg·h/mL

**Q.** For Cc1ccnc(C(=O)[C@]23Cc4cnn(-c5ccc(F)cc5)c4C=C2CCN(S(=O)(=O)c2ccc(C(F)(F)F)c(F)c2)C3)c1, which Cmax [3] is on record?
**A.** 0.048 µg/mL

**Q.** What about the Ki (Glucocorticoid receptor [1]) of the same compound?
**A.** 7.5 nM

**Q.** And the Ki (Glucocorticoid receptor [2])?
**A.** 0.42 nM

**Q.** What about the AUC at 24 h [4] of the same compound?
**A.** 0.173 µg·h/mL

**Q.** For CCn1nccc1S(=O)(=O)N1CCC2=Cc3c(cnn3-c3ccc(F)cc3)C[C@]2(C(=O)c2cc(C(F)(F)F)ccn2)C1, which Cmax [5] is on record?
**A.** 0.511 µg/mL

**Q.** What about the AUC at 24 h [8] of the same compound?
**A.** 0.193 µg·h/mL

**Q.** What about the bioavailability [9] of the same compound?
**A.** 1.5%

**Q.** What about the Ki (Glucocorticoid receptor [1]) of the same compound?
**A.** 10 nM

**Q.** What about the Cmax [10] of the same compound?
**A.** 0.0208 µg/mL

**Q.** And the AUC at 24 h [6]?
**A.** 1.53 µg·h/mL

**Q.** What about the bioavailability [7] of the same compound?
**A.** 52%

**Q.** Which results are given for O=C(c1ccccn1)[C@]12Cc3cnn(-c4ccc(F)cc4)c3C=C1CCN(S(=O)(=O)c1cc(F)cc(F)c1)C2?
**A.** Cmax [3]: 0.072 µg/mL; Ki (Glucocorticoid receptor [1]): 9.2 nM; Ki (Glucocorticoid receptor [2]): 0.12 nM; AUC at 24 h [4]: 0.143 µg·h/mL

**Q.** Which Ki (Glucocorticoid receptor [1]) does the source give for Cc1ccnc(C(=O)[C@]23Cc4cnn(-c5ccc(F)cc5)c4C=C2CCN(S(=O)(=O)c2cccc(C(F)(F)F)c2)C3)c1 here?
**A.** 5.1 nM

**Q.** And the Ki (Glucocorticoid receptor [2])?
**A.** 0.21 nM

**Q.** For O=C(c1nccs1)[C@]12Cc3cnn(-c4ccc(F)cc4)c3C=C1CCN(S(=O)(=O)c1cccc(C(F)(F)F)c1)C2, which Cmax [3] is on record?
**A.** 0.103 µg/mL

**Q.** What about the Ki (Glucocorticoid receptor [1]) of the same compound?
**A.** 17 nM

**Q.** What about the Ki (Glucocorticoid receptor [2]) of the same compound?
**A.** 0.48 nM

**Q.** What about the AUC at 24 h [4] of the same compound?
**A.** 0.446 µg·h/mL

**Q.** With Cc1cccc(S(=O)(=O)N2CCC3=Cc4c(cnn4-c4ccc(F)cc4)C[C@]3(C(=O)c3ccccn3)C2)c1 as the compound, how does the Cmax [3] read?
**A.** 0.031 µg/mL

**Q.** And the AUC at 24 h [4]?
**A.** 0.083 µg·h/mL

**Q.** With Cc1cnc(C(=O)[C@]23Cc4cnn(-c5ccc(F)cc5)c4C=C2CCN(S(=O)(=O)c2ccc(Cl)c(Cl)c2)C3)s1 as the compound, how does the Cmax [3] read?
**A.** 0.03 µg/mL

**Q.** And the Ki (Glucocorticoid receptor [1])?
**A.** 7.4 nM

**Q.** What about the Ki (Glucocorticoid receptor [2]) of the same compound?
**A.** 0.32 nM

**Q.** And the AUC at 24 h [4]?
**A.** 0.135 µg·h/mL

**Q.** With Cn1ccc(S(=O)(=O)N2CC[C@H]3Cc4c(cnn4-c4ccc(F)cc4)C[C@]3(C(=O)c3cc(C(F)(F)F)ccn3)C2)n1 as the compound, how does the Ki (Glucocorticoid receptor [1]) read?
**A.** 24 nM

**Q.** Which Cmax [3] does the source give for Cc1cccc(S(=O)(=O)N2CCC3=Cc4c(cnn4-c4ccc(F)cc4)C[C@]3(C(=O)c3cc(C)ccn3)C2)c1 here?
**A.** 0.011 µg/mL

**Q.** What about the Ki (Glucocorticoid receptor [1]) of the same compound?
**A.** 3.3 nM

**Q.** And the Ki (Glucocorticoid receptor [2])?
**A.** 0.08 nM

**Q.** And the AUC at 24 h [4]?
**A.** 0.044 µg·h/mL
